Measured values reported in ChEMBL document CHEMBL3875163, “Novel urea and bis-urea primaquine derivatives with hydroxyphenyl or halogenphenyl substituents: Synthesis and biological evaluation” (Eur J Med Chem, 2016).
Values after ≈ are worked out from the molar mass of the structure shown.

Key:
Bacillus cereus = experiment: Antibacterial activity against Bacillus cereus ATCC 11778 after 18 hrs by serial microdilution broth assay; assay type: functional; conditions: ATCC 11778, 18 h
Outline: (§1)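 Broth microdilution MIC per EUCAST for aerobic bacteria in Mueller-Hinton broth, serial dilution 1000 to 0.78125 µg/ml from 10 mg/ml DMSO stocks. Inoculum from trypticase soy broth cultures (18 h, 37 °C), set to 0.5 McFarland in PBS pH 7.4, diluted 1:10. 18 h aerobic incubation at 35 °C in dark, then TTC 0.5 mg/ml for 3 h, HCl-isopropanol, A490. MIC = lowest concentration giving 50% inhibition versus untreated; duplicates.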

Staphylococcus aureus [1] = experiment: Antibacterial activity against methicillin resistant Staphylococcus aureus MFBF 10679 after 18 hrs by serial microdilution broth assay; assay type: functional; conditions: MFBF 10679, 18 h
Outline: (§2)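 EUCAST-based broth microdilution in Mueller-Hinton broth. Glycerol stock cultures grown in trypticase soy broth 18 h at 37 °C; inoculum in PBS pH 7.4 at 0.5 McFarland, diluted 1:10 in broth. Compounds from DMSO stocks, 1000 to 0.78125 µg/ml; 18 h aerobic, 35 °C, dark. TTC 0.5 mg/ml added, 3 h, then HCl/isopropanol, A490. MIC = lowest concentration giving 50% inhibition vs untreated; duplicates, averaged.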

Enterococcus faecalis [2] = experiment: Antibacterial activity against vancomycin resistant Enterococcus faecalis MFBF 11419 after 18 hrs by serial microdilution broth assay; assay type: functional; conditions: MFBF 11419, 18 h; outline: as §2
Staphylococcus aureus [3] = experiment: Antibacterial activity against methicillin resistant Staphylococcus aureus MFBF 10682 after 18 hrs by serial microdilution broth assay; assay type: functional; conditions: MFBF 10682, 18 h; outline: as §2
Staphylococcus aureus [4] = experiment: Antibacterial activity against methicillin sensitive Staphylococcus aureus ATCC 25213 after 18 hrs by serial microdilution broth assay; assay type: functional; conditions: ATCC 25213, 18 h; outline: as §1
Staphylococcus aureus [5] = experiment: Antibacterial activity against Staphylococcus aureus ATCC 6538 after 18 hrs by serial microdilution broth assay; assay type: functional; conditions: ATCC 6538, 18 h; outline: as §1
Pseudomonas aeruginosa [6] = experiment: Antibacterial activity against Pseudomonas aeruginosa ATCC 9027 after 18 hrs by serial microdilution broth assay; assay type: functional; conditions: ATCC 9027, 18 h; outline: as §2
Bacillus pumilus = experiment: Antibacterial activity against Bacillus pumilus NCTC 8241 after 18 hrs by serial microdilution broth assay; assay type: functional; conditions: NCTC 8241, 18 h; outline: as §1
Staphylococcus aureus [7] = experiment: Antibacterial activity against methicillin sensitive Staphylococcus aureus ATCC 25923 after 18 hrs by serial microdilution broth assay; assay type: functional; conditions: ATCC 25923, 18 h; outline: as §2
Enterococcus faecalis [8] = experiment: Antibacterial activity against vancomycin susceptible Enterococcus faecalis ATCC 29212 after 18 hrs by serial microdilution broth assay; assay type: functional; conditions: ATCC 29212, 18 h; outline: as §1
Bacillus spizizenii = experiment: Antibacterial activity against Bacillus subtilis ATCC 6633 after 18 hrs by serial microdilution broth assay; assay type: functional; conditions: ATCC 6633, 18 h; outline: as §1
Escherichia coli = experiment: Antibacterial activity against Escherichia coli ATCC 10535 after 18 hrs by serial microdilution broth assay; assay type: functional; conditions: ATCC 10535, 18 h; outline: as §1
Pseudomonas aeruginosa [9] = experiment: Antibacterial activity against Pseudomonas aeruginosa ATCC 27853 after 18 hrs by serial microdilution broth assay; assay type: functional; conditions: ATCC 27853, 18 h; outline: as §1
Pseudomonas aeruginosa [10] = experiment: Antibacterial activity against multi-drug resistant Pseudomonas aeruginosa MFBF after 18 hrs by serial microdilution broth assay; assay type: functional; outline: as §2
Glycine max = experiment: Inhibition of soybean LOX assessed as reduction in conversion of sodium linoleate to 13-hydroperoxylinoleic acid at 1 x 10^-4 M relative to control
Outline: (§3)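 Soybean lipoxygenase incubated at room temperature with sodium linoleate (0.1 mM) and test compound (DMSO stocks); formation of 13-hydroperoxylinoleic acid read at 234 nm. Single-point screening at 1 × 10^-4 M; IC50 from several concentrations. At least triplicate.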

[11] = Inhibition of soybean LOX assessed as reduction in conversion of sodium linoleate to 13-hydroperoxylinoleic acid; parameters: species or system Glycine max; outline: as §3
[12] = Antioxidant activity assessed as DPPH radical scavenging activity at 100 uM after 60 mins relative to control; assay type: functional
Outline: (§4)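 Compound in DMSO added to DPPH in absolute ethanol, 0.1 mM final; absorbance at 517 nm after 20 and 60 min at room temperature. At least triplicate.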

[13] = Antioxidant activity assessed as DPPH radical scavenging activity at 100 uM after 20 mins relative to control; assay type: functional; outline: as §4
[14] = Antioxidant activity assessed as inhibition of AAPH-induced linoleic acid lipid peroxidation at 1 x 10^-4 M by UV-absorbance method relative to control; assay type: functional
Outline: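 Linoleic acid peroxidation: 16 mM sodium linoleate dispersion in 0.05 M phosphate buffer pH 7.4 at 37 °C under air, initiated by AAPH (40 mM solution); compound at 1 × 10^-4 M; oxidation followed at 234 nm. At least triplicate.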

[15] = Growth inhibition of human Molt4/C8 cells after 72 hrs by MTT assay; assay type: functional, cell-based; conditions: MOLT-4, 72 h
[16] = Growth inhibition of mouse L1210 cells after 72 hrs by MTT assay; assay type: functional, cell-based; conditions: L1210, 72 h
[17] = Growth inhibition of human HeLa cells after 72 hrs by MTT assay; assay type: functional, cell-based
[18] = Growth inhibition of human SW620 cells after 72 hrs by MTT assay; assay type: functional, cell-based; conditions: SW-620, 72 h
Outline: (§5)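 Modified NCI DTP protocol: cells in DMEM with 10% FBS, 2 mM glutamine, antibiotics, 37 °C, 5% CO2; seeded 1 × 10^4 to 3 × 10^4 cells/ml on day 0, exposed to five 10-fold dilutions (10^-8 to 10^-4 M) for 72 h; solvent control. MTT read-out; quadruplicate points in three experiments; IC50 by linear regression of growth percentages bracketing 50%.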

[19] = Growth inhibition of human CEM cells after 72 hrs by MTT assay; assay type: functional, cell-based; conditions: CCRF-CEM
[20] = Growth inhibition of human NCI-H460 cells after 72 hrs by MTT assay; assay type: functional, cell-based; conditions: NCI-H460, 72 h; outline: as §5
[21] = Growth inhibition of human MCF7 cells after 72 hrs by MTT assay; assay type: functional, cell-based; conditions: MCF7, 72 h; outline: as §5
[22] = Growth inhibition of human MIAPaCa2 cells after 72 hrs by MTT assay; assay type: functional, cell-based; conditions: MIA PaCa-2, 72 h

Structure (SMILES)	inhibition (Glycine max) [%]	Activity [12] [%]	Activity [13] [%]	inhibition [14] [%]	IC50 [15] [µM]	IC50 [16] [µM]	IC50 [17] [µM]	IC50 [18] [µM]	IC50 [19] [µM]	IC50 [20] [µM]	IC50 [21] [nM]	IC50 [22] [µM]	further results
CN(C)[C@@H]1C(O)=C(C(N)=O)C(=O)[C@@]2(O)C(O)=C3C(=O)c4c(O)cccc4[C@@](C)(O)[C@H]3C[C@@H]12 [TETRACYCLINE]													MIC50 (Bacillus cereus): 0.312 µg/mL (≈ 0.702 µM); MIC50 (Staphylococcus aureus [1]): 0.312 µg/mL (≈ 0.702 µM); MIC50 (Enterococcus faecalis [2]): > 128 µg/mL; MIC50 (Staphylococcus aureus [3]): 0.312 µg/mL (≈ 0.702 µM); MIC50 (Staphylococcus aureus [4]): 0.156 µg/mL (≈ 0.351 µM); MIC50 (Staphylococcus aureus [5]): 0.15 µg/mL (≈ 0.338 µM); MIC50 (Pseudomonas aeruginosa [6]): 3 µg/mL (≈ 6.75 µM); MIC50 (Bacillus pumilus): 0.156 µg/mL (≈ 0.351 µM); MIC50 (Staphylococcus aureus [7]): 0.312 µg/mL (≈ 0.702 µM); MIC50 (Enterococcus faecalis [8]): 0.312 µg/mL (≈ 0.702 µM); MIC50 (Bacillus spizizenii): 0.312 µg/mL (≈ 0.702 µM); MIC50 (Escherichia coli): 2.5 µg/mL (≈ 5.63 µM); MIC50 (Pseudomonas aeruginosa [9]): 3 µg/mL (≈ 6.75 µM); MIC50 (Pseudomonas aeruginosa [10]): > 128 µg/mL
COc1cc(NC(C)CCCNC(=O)NNC(=O)Nc2ccc(Cl)cc2)c2ncccc2c1 (stereo not drawn)	39	100	97.6	42.1	186	58	120	48	108	63	180	≥ 250	
COc1cc(NC(C)CCCNC(=O)Nc2cccc(F)c2)c2ncccc2c1 (stereo not drawn)	44.6	26		74.3	23	19	18	27	21	24	18000	22	
COc1cc(NC(C)CCCNC(=O)NNC(=O)Nc2cc(C(F)(F)F)cc(C(F)(F)F)c2)c2ncccc2c1 (stereo not drawn)	33.9	88	86.8	39.9	22	18	17	16	13	18	2400	20	
COc1cc(NC(C)CCCNC(=O)NNC(=O)Nc2cccc(Cl)c2)c2ncccc2c1 (stereo not drawn)	48.4	95.1	97.9	70.8	93	27	44	25	81	32	220	74	
Cc1c(C)c2c(c(C)c1O)CCC(C)(C(=O)O)O2 (stereo not drawn)				76									

Further lines, with some results ahead:

inhibition (Glycine max) [%]	Structure (SMILES)	Activity [12] [%]	Activity [13] [%]	inhibition [14] [%]	IC50 [15] [µM]	IC50 [16] [µM]	IC50 [17] [µM]	IC50 [18] [µM]	IC50 [19] [µM]	IC50 [20] [µM]	IC50 [21] [nM]	IC50 [22] [µM]	further results
83	CC(Cc1ccc(O)c(O)c1)C(C)Cc1ccc(O)c(O)c1 (stereo not drawn) [NORDIHYDROGUAIARETIC ACID]	97	83										IC50 [11]: 4.5 µM
39.8	COc1cc(NC(C)CCCNC(=O)Nc2ccc(F)cc2)c2ncccc2c1 (stereo not drawn)	24.7		64.4	24	18	20	25	26	26	26000	21	
28	COc1cc(NC(C)CCCNC(=O)NNC(=O)Nc2ccc(Br)cc2)c2ncccc2c1 (stereo not drawn)	99	96.9		209	51	101	17	110	27	100	231	
